# How the values were obtained:
# Format in all cases: functional
# [1] = substrate: Cc1c(CC(=O)O)c(=O)oc2cc(NC(=O)COc3ccccc3-c3ccc(F)c(F)c3F)ccc12; experiment: (§1) Activity of cathepsin S assessed as substrate cleavage efficiency
# Procedure, shortened: (§2)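 Cathepsin S at 37 °C in pH 6.1 100 mM sodium phosphate, 100 mM NaCl, 1 mM DTT, 1 mM EDTA, 0.001% Tween-20. AMCA substrate added from DMSO at ≥6-fold below its K_M. Run in duplicate with and without enzyme. Fluorescence (ex 370/em 455 nm) read over up to 15 min. Slope gave V_max/K_M; k_cat/K_M used AMCA calibration and E-64c-titrated enzyme concentration.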
# [2] = substrate: CCc1ccc(-c2ccccc2OCC(=O)Nc2ccc3c(C)c(CC(=O)O)c(=O)oc3c2)c(F)c1F; experiment: as §1; procedure, shortened: as §2
# [3] = substrate: CCCc1ccc(-c2ccccc2OCC(=O)Nc2ccc3c(C)c(CC(=O)O)c(=O)oc3c2)c(F)c1F; experiment: as §1; procedure, shortened: as §2
# [4] = substrate: Cc1c(CC(=O)O)c(=O)oc2cc(NC(=O)COc3ccccc3-c3ccc(CC4CCCCC4)c(F)c3F)ccc12; experiment: as §1; procedure, shortened: as §2
# [5] = substrate: CCCCc1ccc(-c2ccccc2OCC(=O)Nc2ccc3c(C)c(CC(=O)O)c(=O)oc3c2)c(F)c1F; experiment: as §1; procedure, shortened: as §2
# [6] = substrate: Cc1c(CC(=O)O)c(=O)oc2cc(NC(=O)COc3ccccc3-c3ccc(CC(C)C)c(F)c3F)ccc12; experiment: as §1; procedure, shortened: as §2
# [7] = substrate: COc1ccc(-c2ccccc2OCC(=O)Nc2ccc3c(C)c(CC(=O)O)c(=O)oc3c2)c(F)c1F; experiment: as §1; procedure, shortened: as §2
protein,measurement,setting,value
"Cathepsin S (Homo sapiens), P25774 (protein) MKRLVCVLLVCSSAVAQLHKDPTLDHHWHLWKKTYGKQYKEKNEEAVRRLIWEKNLKFVMLHNLEHSMGMHSYDLGMNHLGDMTSEEVMSLMSSLRVPSQWQRNITYKSNPNRILPDSVDWREKGCVTEVKYQGSCGACWAFSAVGALEAQLKLKTGKLVSLSAQNLVDCSTEKYGNKGCNGGFMTTAFQYIIDNKGIDSDASYPYKAMDQKCQYDSKYRAATCSKYTELPYGREDVLKEAVANKGPVSVGVDARHPSFFLYRSGVYYEPSCTQNVNHGVLVVGYGDLNGKEYWLVKNSWGHNFGEEGYIRMARNKGNHCGIASFPSYPEI",kcat/Km,[1],27000 M⁻¹ s⁻¹
same,kcat/Km,[2],25900 M⁻¹ s⁻¹
same,kcat/Km,[3],145000 M⁻¹ s⁻¹
same,kcat/Km,[4],15700 M⁻¹ s⁻¹
same,kcat/Km,[5],85000 M⁻¹ s⁻¹
same,kcat/Km,[6],288000 M⁻¹ s⁻¹
same,kcat/Km,[7],2700 M⁻¹ s⁻¹
